Laboratory results from article PMC3204933 (Free radical biology & medicine, 2011).
“Also recorded” adds a separate entry of the source. Where no end group is shown, it is not given here.

Columns and labels:
Nox4 (COS-Nox4 cells) [1] = conditions: DPI 5 μM; untreated COS-Nox4 4818±19, COS-22 2577±6.5
Nox4 (COS-Nox4 cells) [2] = assay: cells; conditions: Homo sapiens, read-out: inhibition of Nox4-dependent activity
[3] = tested on: nitric oxide synthase (NOS); conditions: ref [41], [47]; cited from earlier work
xanthine oxidase [4] = conditions: ref [41], [47]; cited from earlier work
[5] = tested on: NADH dehydrogenase (mitochondrial complex I); conditions: ref [41], [47]; cited from earlier work
[6] = target: T1, Nox2 oxidase (COS-Nox2 cell lysate) (Homo sapiens, UniProt P14598); assay: SOD-inhibitable cytochrome c assay, COS-Nox2 cell-free system; format: biochemical; conditions: for decrease of O2^•− production: L-NAME 100 μM, rotenone 50 μM, febuxostat 100 nM, n = 3
T1 sequence (P14598 1-390): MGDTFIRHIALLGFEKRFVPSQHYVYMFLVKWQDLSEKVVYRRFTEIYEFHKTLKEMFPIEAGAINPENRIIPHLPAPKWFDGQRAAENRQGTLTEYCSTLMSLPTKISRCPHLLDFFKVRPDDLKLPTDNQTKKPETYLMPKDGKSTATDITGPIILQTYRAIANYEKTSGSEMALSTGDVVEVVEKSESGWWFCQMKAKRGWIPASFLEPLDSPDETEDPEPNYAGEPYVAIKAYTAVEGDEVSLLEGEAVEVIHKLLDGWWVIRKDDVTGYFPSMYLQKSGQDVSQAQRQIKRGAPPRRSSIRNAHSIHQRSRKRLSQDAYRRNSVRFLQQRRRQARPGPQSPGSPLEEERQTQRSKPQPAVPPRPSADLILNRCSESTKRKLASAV

[7] = tested on: Nox1/NOXO1/NOXA1 (HEK-Nox1 cell-free system); assay: Cytochrome c assay, HEK-Nox1 cell-free system; format: biochemical, human; conditions: 10 μM Nox2ds preincubated with NOXO1; LiDS 130 μM
In short: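 […] cells were separately transfected with Nox1, NOXO1 or NOXA1. Lysates were spun at 160000 × g for 60 min at 4 °C to give Nox1 membranes and NOXO1 and NOXA1 cytosols. NOXO1 was preincubated with vehicle or 10 μM peptide for 10 min, then Nox1 membrane and NOXA1 added in turn. LiDS (130 μM) was followed by 180 μM NADPH. Output was the initial linear rate of SOD-inhibitable cytochrome c reduction, nmol/min/10^7 cell equivalents.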

[8] = tested on: Nox1 oxidase (COS-Nox1/NOXO1/NOXA1 cells); assay: L-012 chemiluminescence, intact COS-Nox1/NOXO1/NOXA1 cells; format: cell-based, human; conditions: n = 3; for L-012 chemiluminescence: untreated 52977±1921
COS-22 cells = assay: L-012 chemiluminescence, intact COS-22 cells; format: cell-based; conditions: n = 3, untreated 8734±158
[9] = tested on: HEK-Nox1/NOXO1/NOXA1 cells; assay: L-012 chemiluminescence, intact HEK-Nox1/NOXO1/NOXA1 cells; format: cell-based, human; conditions: PMA 1 μM
HEK 298 cells = assay: L-012 chemiluminescence, non-transfected HEK 298 cells; format: cell-based; conditions: PMA 1 μM; n = 4; unstimulated 755±65.3
[10] = tested on: Nox4 DH domain (GST-fused); assay: Fluorescence polarization competition with FITC-Nox4 B-loop; format: binding; conditions: for competition with Nox4 B-loop for Nox4 DH domain: fluorescence polarization
SH3 domains of p47^phox = conditions: ref [41], [42]; cited from earlier work
xanthine oxidase [11] = assay: Xanthine/xanthine oxidase O2^•− generating system, EPR; format: biochemical
[12] = target: T2, Nox4 dehydrogenase domain (amino acids 304 – 578) recombinant protein fused to GST (human, UniProt Q9NPH5 304-578); assay: fluorescence polarisation
T2 sequence (looked up): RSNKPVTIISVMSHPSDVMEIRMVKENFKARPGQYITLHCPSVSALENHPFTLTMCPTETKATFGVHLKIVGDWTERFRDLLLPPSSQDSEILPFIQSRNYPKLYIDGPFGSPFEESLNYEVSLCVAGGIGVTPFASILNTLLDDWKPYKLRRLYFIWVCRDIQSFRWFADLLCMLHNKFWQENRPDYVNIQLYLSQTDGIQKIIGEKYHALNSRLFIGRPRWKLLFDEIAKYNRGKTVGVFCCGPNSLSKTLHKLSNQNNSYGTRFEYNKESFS

## c1ccc2c(c1)[I+]c1ccccc1-2 [DPI, diphenyleneiodonium chloride]
Nox4 (COS-Nox4 cells) [1]
  H2O2-generating activity, Amplex Red fluorescence: 2977±227 RFU
Nox4 (COS-Nox4 cells) [2]
  inhibition at 5 µM: 82%
[3]
  inhibition: inhibits a multitude of flavin-containing enzymes including nitric oxide synthase (NOS)
Xanthine oxidase [4]
  inhibition: inhibits a multitude of flavin-containing enzymes including nitric oxide synthase (NOS), xanthine oxidase
[5]
  inhibition: inhibits a multitude of flavin-containing enzymes including nitric oxide synthase (NOS), xanthine oxidase, and NADH dehydrogenase (mitochondrial complex I)

## COC(=O)[C@@H](N)CCCNC(N)=N[N+](=O)[O-] [L-NAME, Nω-Nitro-L-arginine methyl ester]
[6]
  decrease of O2^•− production: did not decrease O2^•− production significantly

## CCCCCCCCCCCCOS(=O)(=O)[O-].[Li+] [LiDS, lithium dodecyl sulfate]
[6]; LiDS 130 μM, NADPH 180 μM, vehicle 0.40±0.1, p < 0.05
  O2^•− production: 1.33±0.1 nmol O2^•−/min/10^7 COS-Nox2 lysate-cell equivalents
[7]
  effect on O2^•− production in HEK-Nox1 cell-free system: significantly increased O2^•− production

## CCCCCCCCCCCCCC(=O)O[C@@H]1[C@@H](C)[C@@]2(O)[C@@H](C=C(CO)C[C@]3(O)C(=O)C(C)=C[C@@H]23)[C@@H]2C(C)(C)[C@]12OC(C)=O [PMA, phorbol myristate acetate]
[8]; PMA 1 μM
  L-012 chemiluminescence: 56537±2741 RLUs
[8]; SOD 150 U/ml, PMA 1 μM
  effect on chemiluminescent signal / O2^•−: did not stimulate O2^•−
COS-22 cells; PMA 1 μM
  L-012 chemiluminescence: 5903±541 RLUs
[9]; n = 4, p < 0.05
  stimulation of O2^•−: significantly stimulated O2^•−
[9]; n = 4, unstimulated 8560±337, p < 0.05
  L-012 chemiluminescence: 12946±199 RLUs
HEK 298 cells
  L-012 chemiluminescence: 912±40.5 RLUs

## Cc1nc(-c2ccc(OCC(C)C)c(C#N)c2)sc1C(=O)O [febuxostat, Febuxostat]
[6]
  decrease of O2^•− production: did not decrease O2^•− production significantly

## C=C(C)[C@H]1Cc2c(ccc3c2O[C@@H]2COc4cc(OC)c(OC)cc4[C@@H]2C3=O)O1 [rotenone]
[6]
  decrease of O2^•− production: did not decrease O2^•− production significantly

## Nox4 B-loop: unlabeled Nox4 B-loop peptide (amino acids 77 – 106) (RTLLAYLRGSQKVPSRRTRRLLDKSRTFHI)
[10]
  competition with Nox4 B-loop for Nox4 DH domain: effectively competed off the FITC-Nox4 B-loop in the low micromolar range; also recorded: quite effectively, in the low micromolar range

## PR-39
SH3 domains of p47^phox
  SH3 binding and association of p47^phox with Nox2: binds to the SH3 domains of p47^phox, was shown to prevent association of p47^phox with Nox2

## [NH3]-C-L-R-V-T-R-Q-S-R-[CONH2] [scrmb Nox2ds]
[6]; 0.1–10 μM, 5 min preincubation, LiDS 130 μM, NADPH 180 μM, 7–16 experiments
  inhibition of O2^•− production: did not inhibit Nox2-oxidase
[10]; at concentrations below 0.1 mM
  competition with Nox4 B-loop: not effective
[10]
  competition with Nox4 B-loop for Nox4 DH domain: equal and poor competition with the Nox4 B-loop for binding to the Nox4 DH domain (millimolar concentrations)
Xanthine oxidase [11]; 10 μM peptide + X/XO, 10 min, XO/X control 100±2.4, mean ± SEM of 6 experiments
  CM^• radical intensity: 92.4±1.8%
Xanthine oxidase [11]; 10 μM, 10 min preincubation
  effect on XO-generated O2^•−: did not alter XO-generated O2^•−

## superoxide dismutase [SOD]
[8]; SOD 150 U/ml, PMA 1 μM
  effect on chemiluminescent signal / O2^•−: abolished the chemiluminescent signal
[8]; SOD 150 U/ml
  L-012 chemiluminescence: 177±9 RLUs
COS-22 cells; SOD 150 U/ml
  L-012 chemiluminescence: 108±16 RLUs
Xanthine oxidase [11]; XO + X in presence of 100 U/ml SOD, 6 experiments
  radical intensity: 15.7±0.3%

## CSTRVRRQL-NH2 [Nox2ds]
[12]
  LogEC50: 5.5 nM

## RTLLAYLRGSQKVPSRRTRRLLDKSRTFHI (peptide, UniProt Q9NPH5-1 77-106, looked up) [unlabeled Nox4 B-loop peptide (amino acids 77 – 106)]
[12]
  LogEC50: 3 nM
